Results from ChEMBL document CHEMBL4513216, “Probing the Open Global Health Chemical Diversity Library for Multistage-Active Starting Points for Next-Generation Antimalarials” (ACS Infect Dis, 2020).

Test: Toxicity liver stage against HepG2, at 10uM
Assay type: cell-based
Set-up: test concentration 10 uM, cell line HepG2-A16-CD81EGFP
Settings: human, HepG2-A16-CD81EGFP cells; read-out: INHIBITION
How it was run: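 Uninfected HepG2-A16-CD81EGFP cells, 3 × 10^3 per well, 1536-well, plated on prespotted compound at 10 μM final, parasite-free screening media added to match infected plates; puromycin 10 μM positive, DMSO 0.5% negative; run in parallel with 48 h PbLuc assay at 37 °C, 5% CO2; viability by CellTiter-Glo luminescence, normalized to controls.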

Compound | cytotoxicity at 10 µM
CC(=O)NCCC(Cc1ccccc1)c1ccco1 (stereo not given) | -1.24%
Cc1cc(NCCc2nc(C)cs2)nc(-c2cccnc2)n1 | 1.02%
Fc1cccc(-c2c[nH]c([C@@H]3COCCN3C3CCOCC3)n2)c1 | -1.31%
COc1ccccc1CN1C[C@@H](F)[C@@H](OCc2nc3cnccc3[nH]2)C1 | -6.66%
CCN(CC)CC[C@H]1CN(C(=O)C(C)(C)C)CC[C@H]1CC(=O)O | 0.0915%
COc1c(C(=O)N2CCNC(=O)C2)cnc2c1c(C)nn2C | 6.26%
CC(=O)N1CCN(c2cc(N3CCOCC3)cnn2)CC1 | -7.09%
COc1cc(CN2C[C@@H]3CNC(=O)[C@H](C)[C@@H]3C2)cc(OC)c1 | 0.405%
O=C(c1ccc2c(c1)OCO2)N1C[C@H](OCC2CC2)[C@H]2COC[C@H]21 | -166%
COc1ncccc1C(=O)N1CCC(c2nnc(C3CC3)o2)CC1 | 3.61%
CS(=O)(=O)N1CCN(C(=O)Cn2ccc3c(Cl)cccc32)CC1 | 20.6%
O=C1CC(c2ccc(C(=O)O)cc2)c2ncn(-c3cccc(F)c3)c2N1 (stereo not given) | -4.74%
CS(=O)(=O)N1CCCC12CCCN(S(=O)(=O)c1ccc(F)cc1)C2 (stereo not given) | 0.442%
CCCn1ncc2c(C(=O)NC(C)Cn3cccn3)cc(C3CC3)nc21 (stereo not given) | -8.97%
NC(=O)c1sc2ccccc2c1C1CCN(S(=O)(=O)N2CCOCC2)C1 (stereo not given) | 11.8%
O=C(C1CCCC1)N1CCOC(c2nc(-c3ncccn3)no2)C1 (stereo not given) | -2.3%
COc1ccc(-c2cc(C3CCN(C(C)=O)CC3)ccn2)cc1 | -5.05%
CNC(=O)c1ccc(C2CN(C(=O)c3coc(C)n3)CCO2)nc1 (stereo not given) | -7.69%
O=C1NCc2ccccc2CC12CCN(Cc1ccncc1Cl)C2 (stereo not given) | 8.27%
CN(C)C(CNS(=O)(=O)c1cnn(C)c1)c1cccc(F)c1 (stereo not given) | 5.66%
CC(NC(=O)N1CCC2(C1)OCCO2)c1ccc(F)cc1Cl (stereo not given) | -5.16%
Cc1ccc(S(=O)(=O)NCc2[nH]ncc2Br)cc1F | 12.6%

Compound | cytotoxicity at 10 µM
COc1cccc(S(=O)(=O)NC(=O)C2CC(c3ccccc3)=NO2)c1 (stereo not given) | 3.73%
Cc1cc(Cn2cncc(Br)c2=O)on1 | 15.2%
CC(C)(C)OC(=O)N1CCC(NCc2cnn(C(C)(C)C)c2)CC1 | 4.85%
Cc1nc(NC2CCN(C(=O)C3CC3)CC2)c2cnn(C)c2n1 | -2.13%
COC(=O)c1ccc(CN2CCC(c3noc(C)n3)CC2)s1 | -1.51%
CC(C)n1cnnc1CNC(=O)c1cnn(Cc2ccccc2)c1 | 0.536%
CCNC(=O)CCC(=O)NCC1(O)CCC(C(C)(C)C)CC1 (stereo not given) | 5.55%
COc1cc(C)ccc1OCCC(=O)N1CCC(C(N)=O)C1 (stereo not given) | 6.31%
CNC(=O)COc1ccccc1CNC1CCc2nc(C)nn2C1 (stereo not given) | 6.56%
CN(C)CCN(Cc1ccccc1)C(=O)CN1CCCNC1=O | 1.42%
c1ccc(CCN2CCc3c(ncn3C3CC3)C2)nc1 | -1.43%
CN(C)C1CCCN(C(=O)NCCNC(=O)C2CCCCC2)C1 (stereo not given) | -1.69%
CC(C)CC(C)NCc1cccnc1N1CCOCC1 (stereo not given) | -4.22%
CN1CCN(CCCNC(=O)C2CCCCC2)CC1 | -1.82%
Cc1cccc2ncnc(N3CCOC(C)C3)c12 (stereo not given) | 0.00648%
O=C(NCc1ccc2c(c1)OCCO2)N1CCC(CO)CC1 | -4.62%
CC(Nc1cccc2c1OCCO2)C(=O)Nc1ccc(S(N)(=O)=O)cc1 (stereo not given) | -3.93%
NC(=O)c1ccc(C(=O)N2CCCCC2C2OCCO2)cc1 (stereo not given) | -0.966%
Cc1ncc(CN(C)C(=O)c2ccc(N3CCOCC3)c(F)c2)s1 | 5.66%
CS(=O)(=O)NC(=O)c1cc(Cl)c2c(c1)OCCCO2 | -4.94%
CCN(CC)C(C)CNC(=O)c1cccnc1Oc1cccnc1 (stereo not given) | -2.09%
CC(=O)c1cccc(OCCCC(=O)N(C)CC(N)=O)c1 | 17.3%

Compound | cytotoxicity at 10 µM
Cc1cc(NC(=O)c2ccc(F)cc2Cl)n(C)n1 | -77.5%
Cc1nc2cc(O)nn2c(C)c1CCC(=O)N(C)Cc1ccccc1 | -141%
COCCOc1ncccc1C(=O)N1CCCn2ncnc21 | -2.98%
NC(=O)CN(C(=O)c1c[nH]c2ncccc12)C1CCCC1 | 0.441%
CC(O)CN(C)C(=O)Nc1ccn(-c2cccc(C(F)(F)F)c2)n1 (stereo not given) | 4.85%
CNC(=O)NC(=O)C(C)N1CCCc2cc(OC)ccc2C1 (stereo not given) | 9.77%
O=C(NCCn1ccnc1)c1cccc(Br)c1 | 9.3%
CS(=O)(=O)NC1CCN(C(=O)COCc2ccccc2)CC1 | -8.61%
CC(C)(C)c1ccc(=O)n(CN2CCCC(C(F)(F)F)C2)n1 (stereo not given) | -2.19%
CC(CNC(=O)NCc1ccc2c(c1)OCO2)CC1(C)OCCO1 (stereo not given) | -6.78%
Cc1ccc(OCc2nc(CNCCn3cccn3)cs2)cc1 | 0.979%
COc1c(NC(=O)N(C)CCOc2ccccc2)c(C)nn1C | 19.2%
CCc1nn(C)c(CC)c1CNC(=O)Nc1cccc2c1CCN2C | -1.57%
CCc1cc(N2CCC(NCc3ccc(C)o3)CC2)ncn1 | 2.84%
CC(=O)N1CC[C@@H]2O[C@H](C(=O)Nc3nc(C)cs3)C[C@@H]21 | 4.62%
CN(C)C(=O)n1c(C(=O)NC(C)(C)CO)cc2c1c1ccccc1n2C | -76.2%
CCOC(=O)c1coc(N2CCC(C(O)CC(C)C)CC2)n1 (stereo not given) | 5.78%
CCN1CCN(C(=O)c2cc(-c3cccn3C)n[nH]2)[C@H]2CS(=O)(=O)C[C@H]21 | -12.5%
CCOC(=O)CC1(Nc2nc(C)nc3c2cnn3C)CCCCC1 | 5.03%
COc1nccnc1N1CCN(Cc2cccc(F)c2)C(=O)C1 | 3.77%
CCc1n[nH]c(C(=O)NCCn2ccnc2C)c1C | -9.29%
CN(Cc1nc(Cc2cccc(F)c2)no1)C1CCOCC1 | 2.79%

Compound | cytotoxicity at 10 µM
CSCC[C@H](NC(C)=O)c1nc(CC(C)C)n[nH]1 | 6.05%
CC(=O)c1cc(CC(=O)NCc2ccsc2)cs1 | 2.29%
Cn1ccnc1CCC1CCCCN1Cc1cnc(N2CCCC2)nc1 (stereo not given) | 1.43%
CCc1nc(N)sc1C(=O)N1CCCC(COc2cccc(C)c2)C1 (stereo not given) | -140%
Cc1nc2c(c(NCC(c3ccccc3C)N(C)C)n1)CCNC2 (stereo not given) | 19.2%
Cn1cc2ncn([C@H]3CCN(Cc4ccccc4)C3)c(=O)c2n1 | 2.89%
CNc1ncc(C(=O)N2CCC(CCc3ccccc3)CC2)cn1 | 13.1%
CCC(C)(C)c1cc(-c2c(C)nn(CCO)c2C)c(C#N)c(N)n1 | 3.31%
Cc1n[nH]c(C)c1CNC(=O)c1cn(CCC2CCCCN2)nn1 (stereo not given) | 1.61%
Cc1n[nH]c(C)c1Sc1ccccc1NC(=O)N1CCCC(C(N)=O)C1 (stereo not given) | -7.59%
O=C(CC1CCc2ccccc21)NCCSc1cnn[nH]1 (stereo not given) | 0.878%
CN1C(=O)CC(C(=O)O)C12CCN(c1ccc3ccccc3n1)CC2 (stereo not given) | 1.21%
Cc1cc(C(=O)N2CCC(c3nccn3CCCN(C)C)CC2)no1 | -12.4%
Cc1cc(C2CCCN(C(=O)Cc3csc(C(C)C)n3)C2)n[nH]1 (stereo not given) | -7.27%
CC(=O)Nc1nc(CN2CCn3c(nnc3C(C)C)C2)cs1 | -2.17%
CNc1nc(CNC(=O)Nc2cccc(C)c2Cl)cs1 | -9.04%
c1csc(-c2nc(CNCCn3cccn3)cs2)c1 | -7.36%
COC(=O)c1ccc(N2CCN(C(=O)c3cnccn3)C(C)C2)cc1 (stereo not given) | -12.9%
Cc1ccc(-n2ncc(C(=O)NCC3CCS(=O)(=O)C3)c2C)cc1 (stereo not given) | -9.01%
O=C(NCc1ccccc1F)NCC(O)c1cccc(F)c1 (stereo not given) | -2.95%
O=C(c1ccc(Cn2cccc2)cc1)N1CCN(CCO)CC1 | -3.69%
Cc1nc(CCNC(=O)NCc2cccc(N(C)C)n2)cs1 | 12%

Compound | cytotoxicity at 10 µM
FC(F)(F)c1cccc(CNc2nccc(C(F)(F)F)n2)c1 | -19%
O=C1COc2cc(C(=O)N3CCCC(n4cccn4)C3)ccc2N1 (stereo not given) | -22.6%
COCCN1CCN(CC(O)c2ccc(OC(F)(F)F)cc2)CC1 (stereo not given) | -22.1%
Cc1ccc(CNc2cc(N3CCCC3CO)ncn2)s1 (stereo not given) | -2.9%
CCc1nccn1C1CCCN(C(=O)Cc2cn3ccsc3n2)C1 (stereo not given) | -23%
O=C(CCc1ccsc1)N1CCCCC1Cn1cccn1 (stereo not given) | -5.78%
O=C(CNCCn1cccn1)NCC1(c2ccccc2)CCCC1 | -5.92%
Cc1cnn(CC2CCCN2C(=O)c2csc(C3CC3)n2)c1 (stereo not given) | -17.8%
Cc1cc(NC(=O)CCN2CCn3c(nnc3C3CC3)C2)no1 | 7.11%
Cc1csc(N2CCN(C(=O)Cc3ccc(C)s3)CC2)n1 | -7.05%
Cc1nc(Nc2nnc(C)s2)cc(C2CCCN2)n1 (stereo not given) | 3.81%
CC(C)N1CC[C@@H]2OC[C@H](C(=O)Nc3cccnc3)C[C@@H]2C1 | 15.7%
Cn1ccnc1CN1CCN2C[C@H](OCc3ccccc3)C[C@H]2C1 | 9.37%
CNC(=O)[C@H]1C[C@@H]2CN(Cc3cccnc3OC)C[C@@H]2N1C(C)=O | 1.2%
c1cnc(NC2COC3(CCN(Cc4cccs4)CC3)C2)nc1 (stereo not given) | 0.603%
COc1ccc(C[C@H]2CN(C3CCOCC3)CC[C@H]2OCC2CC2)cc1 | -6.57%
Cc1cccc(CN2CCc3ncnc(NC4CCC4)c3CC2)n1 | -152%
CS(=O)(=O)NC[C@H]1OC[C@H]2CN(Cc3ccsc3)CC[C@H]21 | 5.29%
O=C([C@H]1C[C@H]2OCC[C@H]2N(C(=O)c2ccncc2)C1)N1CCCC1 | 4.76%
O=C(CN1CCN(CC(O)C2CC2)CC1)NCc1ccccc1 (stereo not given) | 6.03%
CC(C)NC(=O)c1ccc2c(c1)C1(CCN(C(C)C)CC1)C(=O)N2 | -7.47%
Cc1ccc2c(c1)CN(C(=O)c1ccncc1)C(CN(C)C)CO2 (stereo not given) | -13.5%
